ChEMBL document CHEMBL2413066, “Molecular docking guided structure based design of symmetrical N,N'-disubstituted urea/thiourea as HIV-1 gp120-CD4 binding inhibitors” (Bioorg Med Chem, 2013)

Assay: Inhibition of HIV1 gp120-CD4 (unknown origin) interaction after 1 hr by ELISA
Parameters: species or system Human immunodeficiency virus 1
Outline: (§1)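 Capture ELISA for gp120–CD4 binding. Compounds diluted in diluent buffer over 0.1–1000 ng/ml and added with positive reference CD4 (1000 ng/ml). The CD4 standard ran in twofold dilutions from 1000 to 0.5 ng/ml. Incubation 1 h at room temperature, three washes, then conjugate at 1:100 for 1 h. TMB for 10 min, reaction stopped, absorbance read at 450 nm; IC50 derived.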

Row | Structure (SMILES) | IC50 [nM]
1 | S=C(Nc1ccc(Cc2nc3ccccc3[nH]2)cc1)Nc1ccc(Cc2nc3ccccc3[nH]2)cc1 | 149
2 | O=C(Nc1ccc(Cc2nc3ccccc3[nH]2)cc1)Nc1ccc(Cc2nc3ccccc3[nH]2)cc1 | 197
3 | S=C(Nc1ccc(-c2nc3ccccc3[nH]2)cc1)Nc1ccc(-c2nc3ccccc3[nH]2)cc1 | 126
4 | O=C(NCc1nc2ccccc2[nH]1)NCc1nc2ccccc2[nH]1 | 247
5 | O=C(Nc1ccc(-c2nc3ccccc3[nH]2)cc1)Nc1ccc(-c2nc3ccccc3[nH]2)cc1 | 188
6 | S=C(NCc1nc2ccccc2[nH]1)NCc1nc2ccccc2[nH]1 | 13

Assay: Inhibition of HIV-1 gp120-CD4 (unknown origin) interaction
Parameters: species or system Human immunodeficiency virus 1
Outline: as §1

Row | Structure (SMILES) | pIC50
7 | C[C@H]1CN(C(=O)c2ccccc2)CCN1S(=O)(=O)c1c[nH]c2c(-n3cncn3)nccc12 | 6.824
8 | C[C@@H]1CN(S(=O)(=O)c2c[nH]c3ncccc23)CCN1C(=O)c1ccccc1 | 4.886
9 | C[C@H]1CN(C(=O)c2csc(Br)n2)CCN1S(=O)(=O)c1c[nH]c2ncccc12 | 6.377
10 | CC[C@H]1CN(C(=O)c2ccccc2)CCN1S(=O)(=O)c1c[nH]c2ncccc12 | 4.796
11 | O=C(c1ccccc1)N1CCN(S(=O)(=O)c2c[nH]c3ncccc23)CC1 | 4.657
12 | C[C@H]1CN(C(=O)c2csc(N)n2)CCN1S(=O)(=O)c1c[nH]c2ncccc12 | 6.284
13 | C[C@H]1CN(C(=O)c2ccn(C)n2)CCN1S(=O)(=O)c1c[nH]c2ncccc12 | 5.62
14 | Cc1ccc(C(=O)N2CCN(S(=O)(=O)c3c[nH]c4ncccc34)[C@@H](C)C2)s1 | 5.638
15 | Cc1csc(C(=O)N2CCN(S(=O)(=O)c3c[nH]c4ncccc34)[C@@H](C)C2)c1 | 5.721
16 | C[C@H]1CN(C(=O)c2ccccn2)CCN1S(=O)(=O)c1c[nH]c2ncccc12 | 5.481
17 | C[C@H]1CN(C(=O)c2cnccn2)CCN1S(=O)(=O)c1c[nH]c2ncccc12 | 5.041
18 | C[C@H]1CN(C(=O)c2ccccc2)CCN1S(=O)(=O)c1c[nH]c2c(-n3ccnn3)ccc(F)c12 | 6.824
19 | C[C@@H]1CN(C(=O)c2ccccc2)CCN1S(=O)(=O)c1c[nH]c2c(-n3nccn3)ccc(F)c12 | 6.699
20 | C[C@H]1CN(C(=O)c2ccccc2)CCN1S(=O)(=O)c1c[nH]c2c(-n3ccnc3)nccc12 | 7.097
21 | C[C@H]1CN(C(=O)c2cc3ccccc3o2)CCN1S(=O)(=O)c1c[nH]c2ncccc12 | 5.523

Next, values leading:

Row | pIC50 | Structure (SMILES)
22 | 8.097 | COc1cc[nH]c2ncc(C(=O)C(=O)N3CCN(C(=O)c4ccccc4)C[C@@H]3C)c1-2
23 | 7.444 | C[C@H]1CN(C(=O)c2ccccc2)CCN1S(=O)(=O)c1c[nH]c2c(-n3ccnc3)ncc(F)c12
24 | 5.372 | COc1cccc2[nH]cc(S(=O)(=O)N3CCN(C(=O)c4ccccc4)C[C@@H]3C)c12
25 | 5.328 | C[C@H]1CN(C(=O)c2ccccc2)CCN1S(=O)(=O)c1c[nH]c2c(F)c(F)c(F)c(F)c12
26 | 6.066 | C[C@H]1CN(C(=O)c2ccccc2)CCN1S(=O)(=O)c1c[nH]c2ncccc12
27 | 6.208 | C[C@H]1CN(C(=O)c2ccccc2)CCN1S(=O)(=O)c1c[nH]c2c(-n3nccn3)ncc(F)c12
28 | 6.284 | O=C(C(=O)N1CCN(C(=O)c2ccccc2)CC1)c1c[nH]c2ncccc12
29 | 6.367 | C[C@H]1CN(C(=O)c2ccccc2)CCN1S(=O)(=O)c1c[nH]c2ccccc12
30 | 7.523 | C[C@H]1CN(C(=O)c2ccccc2)CCN1C(=O)C(=O)c1c[nH]c2ncccc12
31 | 7.588 | COc1ncc(OC)c2c(C(=O)C(=O)N3CCN(C(=O)c4ccccc4)CC3)c[nH]c12
32 | 6.301 | C[C@H]1CN(C(=O)c2ccccc2)CCN1S(=O)(=O)c1c[nH]c2c(-n3cncn3)ccc(F)c12
33 | 8.301 | COc1ncc(OC)c2c(C(=O)C(=O)N3CCN(C(=O)c4ccccc4)C[C@@H]3C)c[nH]c12
34 | 6.699 | C[C@H]1CN(C(=O)c2ccccc2)CCN1S(=O)(=O)c1c[nH]c2cccc(F)c12
35 | 6.432 | C[C@H]1CN(C(=O)c2ccccc2)CCN1S(=O)(=O)c1c[nH]c2c(F)ccc(F)c12
36 | 5.444 | C[C@H]1CN(C(=O)c2ccccc2)CCN1S(=O)(=O)c1c[nH]c2ccc(F)cc12
